pIC50: −log10 of the molar value. Activity calls are given as the source filed them. The calls are words filed in the database; no cut-off is given here.
How the values were obtained:
dengue virus type 2 [1] = test: Antiviral activity against DENV2 16681 infected in African green monkey Vero E6 cells assessed as reduction in virus induced cytopathic effect at 10 uM measured after 96 hrs by reverse phase contrast microscopy; type: functional, organism-based; conditions: Vero C1008
Summary of the method: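 Vero E6 cells in supporting DMEM infected with DENV2 strain 16681 (MOI 0.01), then treated immediately with compound at 10 μM. After 96 h incubation, cytopathic effect photographed by reverse phase-contrast microscopy and scored semi-quantitatively (−, +, ++, +++) against infected controls.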

Vero C1008 = test: Cytotoxicity against African green monkey Vero E6 cells assessed as reduction in survival rate measured after 48 hrs by MTT assay; type: cell-based; conditions: chlorocebus sabaeus, vero c1008, 48 h
Summary of the method: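 MTT viability test on Vero E6 cells in DMEM over a range of compound concentrations. CC50 calculated from survival of treated cells relative to mock cells.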

dengue virus type 2 [2] = test: Antiviral activity against DENV2 16681 infected in African green monkey Vero E6 cells assessed as inhibitory rate of NS4B positive cells at 10 uM measured after 96 hrs incubation by DAPI staining based immunofluorescence method; type: functional; conditions: Dengue virus, 16681, Vero C1008, 96 h
Summary of the method: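 Vero E6 cells in DMEM infected with DENV2 strain 16681 at MOI 0.01, treated at once with compound (0, 0.1, 1, 10 μM), 96 h. Immunofluorescence with anti-NS4B antibody and DAPI counterstain. Infectivity taken as NS4B-positive cells over DAPI-stained total cells. Inhibitory rate = (1 − NS4B-positive % treated infected / NS4B-positive % mock-treated infected) × 100.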

dengue virus type 2 [3] = test: Antiviral activity against DENV2 16681 infected in African green monkey Vero E6 cells assessed as inhibitory rate of NS4B positive cells measured after 96 hrs incubation by DAPI staining based immunofluorescence method; type: functional, organism-based; conditions: for pIC50: Dengue virus, 16681, Vero C1008, 96 h; for inhibition: Vero C1008
Summary of the method: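 Vero E6 cells in DMEM, infected with DENV2 strain 16681 at MOI 0.01 and treated with compound (0, 0.1, 1, 10 μM; single 10 μM for screening). After 96 h, immunofluorescence with anti-NS4B antibody and DAPI nuclear counterstain. Infectivity = NS4B-positive cells / DAPI-stained cells. Inhibitory rate = (1 − NS4B-positive % treated / NS4B-positive % mock-treated infected) × 100. IC50 derived from NS4B-positive percentages across concentrations.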

[4] = Therapeutic index, ratio of CC50 for African green monkey Vero E6 cells to IC50 for DENV2 16681 infected in African green monkey Vero E6 cells; type: toxicity, Vero C1008; conditions: read-out: Ratio CC50/IC50
Summary of the method: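 TI = CC50/IC50. CC50 comes from the Vero E6 MTT survival test. IC50 comes from the NS4B-positive cell fraction by immunofluorescence in DENV2 16681-infected Vero E6 cells (MOI 0.01, 96 h, 0–10 μM).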

dengue virus type 2 [5] = test: Antiviral activity against DENV2 16681 infected in African green monkey Vero E6 cells assessed as reduction in virus induced cytopathic effect measured after 96 hrs by reverse phase contrast microscopy; type: functional, organism-based; conditions: Vero C1008
Summary of the method: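 Vero E6 cells in DMEM infected with DENV2 16681 at MOI 0.01, compound added immediately (screen at 10 μM, then 0, 0.1, 1, 10 μM). Photographed 96 h post infection by phase-contrast microscopy. CPE reduction scored qualitatively (−, +, ++, +++).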

Row | SMILES | inhibition (dengue virus type 2 [1]) | inhibition at 10 µM (dengue virus type 2 [2]) [%] | also measured
1 | COC(=O)[C@H](CC(C)C)NC(=O)[C@H]1O[C@@H](O[C@H]2[C@@H](O[C@H]3CC[C@]4(C)[C@H]5C(=O)C=C6[C@@H]7C[C@@](C)(C(=O)N[C@@H](CC(C)C)C(=O)OC)CC[C@]7(C)CC[C@@]6(C)[C@]5(C)CC[C@H]4C3(C)C)O[C@H](C(=O)N[C@@H](CC(C)C)C(=O)OC)[C@@H](O)[C@@H]2O)[C@H](O)[C@@H](O)[C@@H]1O | inactive | – | –
2 | CC1(C)[C@@H](O[C@H]2O[C@H](C(=O)O)[C@@H](O)[C@H](O)[C@H]2O[C@@H]2O[C@H](C(=O)O)[C@@H](O)[C@H](O)[C@H]2O)CC[C@]2(C)[C@H]3C(=O)C=C4[C@@H]5C[C@@](C)(C(=O)O)CC[C@]5(C)CC[C@@]4(C)[C@]3(C)CC[C@@H]12 [GLYCYRRHIZIN] | Active | 70.5 | CC50 (Vero C1008): > 100 µM; pIC50 (dengue virus type 2 [3]): 5.09; inhibition (dengue virus type 2 [3]): Dose-dependent effect; selectivity ratio [4]: > 12.3; inhibition (dengue virus type 2 [5]): Dose-dependent effect
3 | COC(=O)CCCCCCCCCCNC(=O)[C@H]1O[C@@H](O[C@H]2[C@@H](O[C@H]3CC[C@]4(C)[C@H]5C(=O)C=C6[C@@H]7C[C@@](C)(C(=O)O)CC[C@]7(C)CC[C@@]6(C)[C@]5(C)CC[C@H]4C3(C)C)O[C@H](C(=O)NCCCCCCCCCCC(=O)OC)[C@@H](O)[C@@H]2O)[C@H](O)[C@@H](O)[C@@H]1O | Active | 79.5 | CC50 (Vero C1008): > 100 µM; pIC50 (dengue virus type 2 [3]): 5.92; inhibition (dengue virus type 2 [3]): Dose-dependent effect; selectivity ratio [4]: > 80; inhibition (dengue virus type 2 [5]): Dose-dependent effect
4 | COC(=O)[C@H](Cc1ccccc1)NC(=O)[C@H]1O[C@@H](O[C@H]2[C@@H](O[C@H]3CC[C@]4(C)[C@H]5C(=O)C=C6[C@@H]7C[C@@](C)(C(=O)N[C@@H](Cc8ccccc8)C(=O)OC)CC[C@]7(C)CC[C@@]6(C)[C@]5(C)CC[C@H]4C3(C)C)O[C@H](C(=O)N[C@@H](Cc3ccccc3)C(=O)OC)[C@@H](O)[C@@H]2O)[C@H](O)[C@@H](O)[C@@H]1O | inactive | – | –
5 | COC(=O)[C@@H](Cc1ccccc1)NC(=O)[C@H]1O[C@@H](O[C@H]2[C@@H](O[C@H]3CC[C@]4(C)[C@H]5C(=O)C=C6[C@@H]7C[C@@](C)(C(=O)N[C@H](Cc8ccccc8)C(=O)OC)CC[C@]7(C)CC[C@@]6(C)[C@]5(C)CC[C@H]4C3(C)C)O[C@H](C(=O)N[C@H](Cc3ccccc3)C(=O)OC)[C@@H](O)[C@@H]2O)[C@H](O)[C@@H](O)[C@@H]1O | inactive | – | –
6 | COC(=O)CC[C@H](NC(=O)[C@H]1O[C@@H](O[C@H]2[C@@H](O[C@H]3CC[C@]4(C)[C@H]5C(=O)C=C6[C@@H]7C[C@@](C)(C(=O)N[C@@H](CCC(=O)OC)C(=O)OC)CC[C@]7(C)CC[C@@]6(C)[C@]5(C)CC[C@H]4C3(C)C)O[C@H](C(=O)N[C@@H](CCC(=O)OC)C(=O)OC)[C@@H](O)[C@@H]2O)[C@H](O)[C@@H](O)[C@@H]1O)C(=O)OC | inactive | – | –
7 | COC(=O)[C@@H](Cc1c[nH]c2ccccc12)NC(=O)[C@H]1O[C@@H](O[C@H]2[C@@H](O[C@H]3CC[C@]4(C)[C@H]5C(=O)C=C6[C@@H]7C[C@@](C)(C(=O)N[C@H](Cc8c[nH]c9ccccc89)C(=O)OC)CC[C@]7(C)CC[C@@]6(C)[C@]5(C)CC[C@H]4C3(C)C)O[C@H](C(=O)N[C@H](Cc3c[nH]c4ccccc34)C(=O)OC)[C@@H](O)[C@@H]2O)[C@H](O)[C@@H](O)[C@@H]1O | inactive | – | –
8 | COC(=O)[C@@]1(C)CC[C@]2(C)CC[C@]3(C)C(=CC(=O)[C@@H]4[C@@]5(C)CC[C@H](O[C@H]6O[C@H](C(=O)NN)[C@@H](O)[C@H](O)[C@H]6O[C@@H]6O[C@H](C(=O)NN)[C@@H](O)[C@H](O)[C@H]6O)C(C)(C)[C@@H]5CC[C@]43C)[C@@H]2C1 | inactive | – | –
9 | CC1(C)[C@@H](O[C@H]2O[C@H](C(=O)N[C@@H](Cc3ccccc3)C(=O)O)[C@@H](O)[C@H](O)[C@H]2O[C@@H]2O[C@H](C(=O)N[C@@H](Cc3ccccc3)C(=O)O)[C@@H](O)[C@H](O)[C@H]2O)CC[C@]2(C)[C@H]3C(=O)C=C4[C@@H]5C[C@@](C)(C(=O)N[C@@H](Cc6ccccc6)C(=O)O)CC[C@]5(C)CC[C@@]4(C)[C@]3(C)CC[C@@H]12 | inactive | – | –
10 | COC(=O)[C@H](CCSC)NC(=O)[C@H]1O[C@@H](O[C@H]2[C@@H](O[C@H]3CC[C@]4(C)[C@H]5C(=O)C=C6[C@@H]7C[C@@](C)(C(=O)N[C@@H](CCSC)C(=O)OC)CC[C@]7(C)CC[C@@]6(C)[C@]5(C)CC[C@H]4C3(C)C)O[C@H](C(=O)N[C@@H](CCSC)C(=O)OC)[C@@H](O)[C@@H]2O)[C@H](O)[C@@H](O)[C@@H]1O | Active | 66.3 | CC50 (Vero C1008): > 100 µM; pIC50 (dengue virus type 2 [3]): 5.35; inhibition (dengue virus type 2 [3]): Dose-dependent effect; selectivity ratio [4]: > 22.2; inhibition (dengue virus type 2 [5]): Dose-dependent effect
11 | COC(=O)[C@@H](NC(=O)[C@H]1O[C@@H](O[C@H]2[C@@H](O[C@H]3CC[C@]4(C)[C@H]5C(=O)C=C6[C@@H]7C[C@@](C)(C(=O)N[C@H](C(=O)OC)C(C)C)CC[C@]7(C)CC[C@@]6(C)[C@]5(C)CC[C@H]4C3(C)C)O[C@H](C(=O)N[C@H](C(=O)OC)C(C)C)[C@@H](O)[C@@H]2O)[C@H](O)[C@@H](O)[C@@H]1O)C(C)C | inactive | – | –
12 | COC(=O)[C@@H](CC(C)C)NC(=O)[C@H]1O[C@@H](O[C@H]2[C@@H](O[C@H]3CC[C@]4(C)[C@H]5C(=O)C=C6[C@@H]7C[C@@](C)(C(=O)N[C@H](CC(C)C)C(=O)OC)CC[C@]7(C)CC[C@@]6(C)[C@]5(C)CC[C@H]4C3(C)C)O[C@H](C(=O)N[C@H](CC(C)C)C(=O)OC)[C@@H](O)[C@@H]2O)[C@H](O)[C@@H](O)[C@@H]1O | Active | 53.1 | –
13 | COC(=O)[C@@]1(C)CC[C@]2(C)CC[C@]3(C)C(=CC(=O)[C@@H]4[C@@]5(C)CC[C@H](O[C@H]6O[C@H](C(=O)N/N=C/c7ccc(O)cc7)[C@@H](O)[C@H](O)[C@H]6O[C@@H]6O[C@H](C(=O)N/N=C/c7ccc(O)cc7)[C@@H](O)[C@H](O)[C@H]6O)C(C)(C)[C@@H]5CC[C@]43C)[C@@H]2C1 | Active | 32.5 | –
14 | COC(=O)[C@H](Cc1ccc(O)cc1)NC(=O)[C@H]1O[C@@H](O[C@H]2[C@@H](O[C@H]3CC[C@]4(C)[C@H]5C(=O)C=C6[C@@H]7C[C@@](C)(C(=O)N[C@@H](Cc8ccc(O)cc8)C(=O)OC)CC[C@]7(C)CC[C@@]6(C)[C@]5(C)CC[C@H]4C3(C)C)O[C@H](C(=O)N[C@@H](Cc3ccc(O)cc3)C(=O)OC)[C@@H](O)[C@@H]2O)[C@H](O)[C@@H](O)[C@@H]1O | inactive | – | –
15 | CC[C@H](C)[C@H](NC(=O)[C@H]1O[C@@H](O[C@H]2[C@@H](O[C@H]3CC[C@]4(C)[C@H]5C(=O)C=C6[C@@H]7C[C@@](C)(C(=O)N[C@H](C(=O)OC)[C@@H](C)CC)CC[C@]7(C)CC[C@@]6(C)[C@]5(C)CC[C@H]4C3(C)C)O[C@H](C(=O)N[C@H](C(=O)OC)[C@@H](C)CC)[C@@H](O)[C@@H]2O)[C@H](O)[C@@H](O)[C@@H]1O)C(=O)OC | inactive | – | –
16 | COC(=O)C[C@H](NC(=O)[C@H]1O[C@@H](O[C@H]2[C@@H](O[C@H]3CC[C@]4(C)[C@H]5C(=O)C=C6[C@@H]7C[C@@](C)(C(=O)O)CC[C@]7(C)CC[C@@]6(C)[C@]5(C)CC[C@H]4C3(C)C)O[C@H](C(=O)N[C@@H](CC(=O)OC)C(=O)OC)[C@@H](O)[C@@H]2O)[C@H](O)[C@@H](O)[C@@H]1O)C(=O)O | Active | 35.8 | –
17 | COC(=O)[C@@]1(C)CC[C@]2(C)CC[C@]3(C)C(=CC(=O)[C@@H]4[C@@]5(C)CC[C@H](O[C@H]6O[C@H](C(=O)N/N=C/c7ccncc7)[C@@H](O)[C@H](O)[C@H]6O[C@@H]6O[C@H](C(=O)N/N=C/c7ccncc7)[C@@H](O)[C@H](O)[C@H]6O)C(C)(C)[C@@H]5CC[C@]43C)[C@@H]2C1 | inactive | – | –
18 | COC(=O)[C@@]1(C)CC[C@]2(C)CC[C@]3(C)C(=CC(=O)[C@@H]4[C@@]5(C)CC[C@H](O[C@H]6O[C@H](C(=O)N/N=C/c7ccc(N(C)C)cc7)[C@@H](O)[C@H](O)[C@H]6O[C@@H]6O[C@H](C(=O)N/N=C/c7ccc(N(C)C)cc7)[C@@H](O)[C@H](O)[C@H]6O)C(C)(C)[C@@H]5CC[C@]43C)[C@@H]2C1 | inactive | – | –

Reference: ChEMBL document CHEMBL4396972, “Glycyrrhizic acid derivatives as Dengue virus inhibitors” (Bioorg Med Chem Lett, 2019)
